Reference: ChEMBL document CHEMBL1275442, “Pharmacokinetics and tissue distribution of anidulafungin in rats” (Antimicrob Agents Chemother, 2008)

Legend:
[1] = Cmax in F344 rat plasma at 5 mg/kg, iv administered as single bolus dose after 5 min by HPLC method; assay type: ADME, organism-based; parameters: dose 5 mg/kg, route intravenous
How it was run: (§1)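 Male F344 rats, 10–11 weeks, 223.6–243.8 g, given one IV dose of [¹⁴C]anidulafungin, 5 mg/kg, over about 5 min. Tissues and blood sampled at 0.083–72 h (n = 3 rats per time). Parent drug measured by HPLC; LLOQ/ULOQ were 20/5,120 ng/ml for plasma and 220/56,320 ng/g for tissue. Noncompartmental parameters taken from the composite mean profile.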

Kidney [2] = assay: Tmax in F344 rat kidney assessed as total compound-derived radioactivity at 5 mg/kg, iv administered as single bolus dose […]; assay type: ADME, organism-based; parameters: dose 5 mg/kg, route intravenous; conditions: in vivo
How it was run: (§2)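 Male F344 rats, 10 to 11 weeks old and 223.6 to 243.8 g, got one iv dose of [14C]anidulafungin at 5 mg/kg over about 5 min. Blood, CSF, kidney, liver, lung, quadriceps, spleen and skin were sampled predose and at 0.083 to 72 h, 3 rats per time. Total radioactivity (parent plus metabolites) was measured by liquid scintillation counting. Parameters were noncompartmental, from a composite mean profile.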

[3] = Tmax in F344 rat kidney at 5 mg/kg, iv administered as single bolus dose by HPLC method; assay type: ADME, organism-based; parameters: dose 5 mg/kg, route intravenous
How it was run: (§3)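 F344 males, 10 to 11 weeks old and 223.6 to 243.8 g, got a single 5 mg/kg iv dose of [14C]anidulafungin over about 5 min. Plasma and tissues were collected predose and at 0.083 to 72 h, n = 3 per time point. Parent drug was quantified by HPLC-UV, with LLOQ/ULOQ of 20/5,120 ng/ml in plasma and 220/56,320 ng/g in tissue. Noncompartmental parameters came from a composite mean concentration-time profile.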

Liver [4] = assay: Drug level in Long Evans rat liver assessed as low disposition of radioactivity per gram of tissue at 5 mg/kg, iv administered as single bolus dose measured 168 hrs postdose by autoradiography; assay type: ADME, organism-based; parameters: dose 5 mg/kg, route intravenous; conditions: in vivo
How it was run: (§4)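 Male pigmented Long Evans (HsdBlu:LE) rats, 7.5 weeks old, 202 to 217 g, single iv [¹⁴C]anidulafungin; one rat per sampling time. Euthanized by isoflurane and cardiac-puncture exsanguination. Sagittal whole-body sections quantified by phosphorimaging autoradiography, single samples corrected for section thickness across multiple sections per tissue. Concentrations (μg eq/g drug-derived radioactivity) interpolated from least-squares standard curves per scan.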

Zone of skin [5] = assay: Drug level in Long Evans rat skin assessed as radioactivity per gram of tissue at 5 mg/kg, iv administered as single bolus dose measured 6 hrs postdose by autoradiography; assay type: ADME, organism-based; parameters: dose 5 mg/kg, route intravenous; conditions: in vivo
How it was run: (§5)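 Male pigmented Long Evans (HsdBlu:LE) rats, 7.5 weeks old and 202 to 217 g, got a single iv dose of [14C]anidulafungin at 5 mg/kg. One rat per time point (0.5, 6, 12, 24, 72, 168 h) was euthanised by isoflurane and cardiac-puncture exsanguination. Sagittal whole-body sections were quantified by phosphorimaging. Samples were thickness-corrected, and concentrations (μg eq/g) were interpolated from least-squares standard curves.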

Zone of skin [6] = assay: AUC (0 to 24 hrs) in F344 rat skin at 5 mg/kg, iv administered as single bolus dose; assay type: ADME, organism-based; parameters: time < 24 hr, dose 5 mg/kg, route intravenous; conditions: in vivo; how it was run: as §1
Lung = assay: Drug level in Long Evans rat lung assessed as radioactivity per gram of tissue at 5 mg/kg, iv administered as single bolus dose measured 12 hrs postdose by autoradiography; assay type: ADME, organism-based; parameters: dose 5 mg/kg, route intravenous; conditions: in vivo; how it was run: as §4
Plasma [7] = assay: AUC (0 to infinity) in F344 rat plasma assessed as total compound-derived radioactivity per gram of tissue at 5 mg/kg, iv administered as single bolus dose […]; assay type: ADME, organism-based; parameters: time infinity, dose 5 mg/kg, route intravenous; conditions: in vivo
How it was run: (§6)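 Same F344 study: single 5 mg/kg IV [¹⁴C]anidulafungin given over about 5 min. Total drug-derived radioactivity (parent plus metabolites) counted by liquid scintillation, in […]. Noncompartmental analysis of the composite mean profile.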

[8] = Tmax in F344 rat skin at 5 mg/kg, iv administered as single bolus dose by HPLC method; assay type: ADME, organism-based, Zone of skin; parameters: dose 5 mg/kg, route intravenous; how it was run: as §3
Spleen [9] = assay: Drug level in Long Evans rat spleen assessed as radioactivity per gram of tissue at 5 mg/kg, iv administered as single bolus dose measured 168 hrs postdose by autoradiography; assay type: ADME, organism-based; parameters: dose 5 mg/kg, route intravenous; conditions: in vivo; how it was run: as §5
Kidney [10] = assay: Drug level in Long Evans rat kidney assessed as low disposition of radioactivity per gram of tissue at 5 mg/kg, iv administered as single bolus dose measured 72 hrs postdose by autoradiography; assay type: ADME, organism-based; parameters: dose 5 mg/kg, route intravenous; conditions: in vivo; how it was run: as §4
Cerebrospinal fluid = assay: AUC (0 to infinity) in F344 rat cerebrospinal fluid assessed as total compound-derived radioactivity per gram of tissue at 5 mg/kg, iv administered as single bolus dose […]; assay type: ADME, organism-based; parameters: time infinity, dose 5 mg/kg, route intravenous; conditions: in vivo; how it was run: as §6
Plasma [11] = assay: Tmax in F344 rat plasma assessed as total compound-derived radioactivity at 5 mg/kg, iv administered as single bolus dose […]; assay type: ADME, organism-based; parameters: dose 5 mg/kg, route intravenous; conditions: in vivo; how it was run: as §2
Zone of skin [12] = assay: Drug level in Long Evans rat skin assessed as radioactivity per gram of tissue at 5 mg/kg, iv administered as single bolus dose measured 168 hrs postdose by autoradiography; assay type: ADME, organism-based; parameters: dose 5 mg/kg, route intravenous; conditions: in vivo; how it was run: as §5
Liver [13] = assay: Tmax in F344 rat liver assessed as total compound-derived radioactivity at 5 mg/kg, iv administered as single bolus dose […]; assay type: ADME, organism-based; parameters: dose 5 mg/kg, route intravenous; conditions: in vivo; how it was run: as §2
[14] = Drug level in Long Evans rat eye assessed as radioactivity per gram of tissue at 5 mg/kg, iv administered as single bolus dose measured 0.5 hrs postdose by autoradiography; assay type: ADME, organism-based; parameters: dose 5 mg/kg, route intravenous; conditions: in vivo; how it was run: as §4
Spleen [15] = assay: Cmax in F344 rat spleen assessed as total compound-derived radioactivity per gram of tissue at 5 mg/kg, iv administered as single bolus dose after 30 mins […]; assay type: ADME, organism-based; parameters: dose 5 mg/kg, route intravenous; conditions: in vivo, 0.5 h; how it was run: as §6
[16] = Cmax in F344 rat spleen at 5 mg/kg, iv administered as single bolus dose after 30 min by HPLC method; assay type: ADME, organism-based; parameters: dose 5 mg/kg, route intravenous; how it was run: as §1
Spleen [17] = assay: Drug level in Long Evans rat spleen assessed as radioactivity per gram of tissue at 5 mg/kg, iv administered as single bolus dose measured 0.5 hrs postdose by autoradiography; assay type: ADME, organism-based; parameters: dose 5 mg/kg, route intravenous; conditions: in vivo; how it was run: as §5
Liver [18] = assay: Drug level in Long Evans rat liver assessed as low disposition of radioactivity per gram of tissue at 5 mg/kg, iv administered as single bolus dose measured 72 hrs postdose by autoradiography; assay type: ADME, organism-based; parameters: dose 5 mg/kg, route intravenous; conditions: in vivo; how it was run: as §4
Liver [19] = assay: Drug level in Long Evans rat liver assessed as high disposition of radioactivity per gram of tissue at 5 mg/kg, iv administered as single bolus dose measured 168 hrs postdose by autoradiography; assay type: ADME, organism-based; parameters: dose 5 mg/kg, route intravenous; conditions: in vivo; how it was run: as §4
Kidney [20] = assay: AUC (0 to infinity) in F344 rat kidney assessed as total compound-derived radioactivity per gram of tissue at 5 mg/kg, iv administered as single bolus dose […]; assay type: ADME, organism-based; parameters: time infinity, dose 5 mg/kg, route intravenous; conditions: in vivo; how it was run: as §6
Cerebrum = assay: Drug level in Long Evans rat cerebrum assessed as radioactivity per gram of tissue at 5 mg/kg, iv administered as single bolus dose measured 72 hrs postdose by autoradiography; assay type: ADME, organism-based; parameters: dose 5 mg/kg, route intravenous; conditions: in vivo; how it was run: as §4
Blood [21] = assay: Tmax in F344 rat blood assessed as total compound-derived radioactivity at 5 mg/kg, iv administered as single bolus dose […]; assay type: ADME, organism-based; parameters: dose 5 mg/kg, route intravenous; conditions: in vivo; how it was run: as §2
Blood [22] = assay: Half life in F344 rat blood assessed as total compound-derived radioactivity at 5 mg/kg, iv administered as single bolus dose […]; assay type: ADME, organism-based; parameters: dose 5 mg/kg, route intravenous; conditions: in vivo; how it was run: as §2
Kidney [23] = assay: Drug level in Long Evans rat kidney assessed as high disposition of radioactivity per gram of tissue at 5 mg/kg, iv administered as single bolus dose measured 168 hrs postdose by autoradiography; assay type: ADME, organism-based; parameters: dose 5 mg/kg, route intravenous; conditions: in vivo; how it was run: as §4

In the case of `CCCCCOc1ccc(-c2ccc(-c3ccc([14C](=O)N[C@H]4C[C@@H](O)[C@@H](O)NC(=O)[C@@H]5[C@@H](O)[C@@H](C)CN5C(=O)[C@H]([C@@H](C)O)NC(=O)[C@H]([C@H](O)[C@@H](O)c5ccc(O)cc5)NC(=O)[C@@H]5C[C@@H](O)CN5C(=O)[C@H]([C@@H](C)O)NC4=O)cc3)cc2)cc1` [14C-ANIDULAFUNGIN], the Cmax [1] is reported as 5250 ng/mL, the Tmax (Kidney [2]) is reported as 30 min and the Tmax [3] is reported as 30 min. For the same compound, the Drug uptake (Liver [4]) was 1.83 ugequiv, the Drug uptake (Zone of skin [5]) was 5.39 ugequiv and the AUC (Zone of skin [6]) was 102.72 µg·h/g. For the same compound, the Drug uptake (Lung) was 5.64 ugequiv, the AUC (Plasma [7]) was 177.87 ugequiv.hr/g and the Tmax [8] was 30 min. The Drug uptake (Spleen [9]) was 1.53 ugequiv, the Drug uptake (Kidney [10]) was 1.97 ugequiv and the AUC (Cerebrospinal fluid) was 0.95 ugequiv.hr/g. The Tmax (Plasma [11]) was 4.98 min, the Drug uptake (Zone of skin [12]) was 2.48 ugequiv and the Tmax (Liver [13]) was 480 min. It also gave a Drug uptake [14] of 1.17 ugequiv, a Cmax (Spleen [15]) of 30.92 ugequiv/g and a Cmax [16] of 24200 ng/g. It also gave a Drug uptake (Spleen [17]) of 20.67 ugequiv, a Drug uptake (Liver [18]) of 7.22 ugequiv and a Drug uptake (Liver [19]) of 4.27 ugequiv. For the same compound, the AUC (Kidney [20]) was 1437.94 ugequiv.hr/g, the Drug uptake (Cerebrum) was 0.47 ugequiv and the Tmax (Blood [21]) was 4.98 min. The t1/2 (Blood [22]) was 1710 min and the Drug uptake (Kidney [23]) was 2.57 ugequiv.
